Bioassay records deposited in PubChem by several laboratories.
L major viab – Leishmania major promastigote growth inhibition, primary screen; Leishmania major promastigotes, resazurin fluorescence viability; inhibition, % at 10 µM; actives 9% (n = 200,000); in the data active means inhibition above about 50%;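 further: promastigotes grown with compound for 44 hours at 28 °C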
CSC inhib – cancer stem cell viability inhibitors, primary screen, luminescence | inhibition, % at 7.5 µM | cancer stem cell-like cells viability | actives 1.1% (n = 300,000); in the data active means inhibition above about 75%; inconclusive means no clear call, values can overlap the other calls; tested in HMLE shEcad cells
Mdm2-MdmX inh – inhibitors of human Mdm2-MdmX association, primary screen, cell-based, luminescence, split luciferase, SaOS-2, uHTS. Protein Mdm4 (Homo sapiens) + E3 ubiquitin-protein ligase Mdm2 (Homo sapiens), …. SaOS-2 split-luciferase Mdm2/MdmX complementation. inhibition, % at 8 µM. actives 3% (n = 330,000). AID 485346, 2010;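 active means inhibition of at least 50% at 8 µM in the primary screen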
Target sequence (O15151 whole entry, looked up): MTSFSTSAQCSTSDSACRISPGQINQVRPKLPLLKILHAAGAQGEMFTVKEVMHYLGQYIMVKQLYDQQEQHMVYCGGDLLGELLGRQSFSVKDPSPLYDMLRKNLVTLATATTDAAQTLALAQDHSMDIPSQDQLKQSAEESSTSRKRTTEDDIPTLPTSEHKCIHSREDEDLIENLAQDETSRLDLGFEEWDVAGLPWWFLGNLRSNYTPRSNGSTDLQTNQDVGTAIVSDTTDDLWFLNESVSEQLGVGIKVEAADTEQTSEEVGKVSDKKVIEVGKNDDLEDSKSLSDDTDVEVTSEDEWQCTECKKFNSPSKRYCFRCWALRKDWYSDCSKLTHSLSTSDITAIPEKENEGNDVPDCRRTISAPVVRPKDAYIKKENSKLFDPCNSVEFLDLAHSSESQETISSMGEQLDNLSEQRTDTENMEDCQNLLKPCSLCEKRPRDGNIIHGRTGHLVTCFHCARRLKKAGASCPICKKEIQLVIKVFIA
Target sequence (Q00987 whole entry, looked up): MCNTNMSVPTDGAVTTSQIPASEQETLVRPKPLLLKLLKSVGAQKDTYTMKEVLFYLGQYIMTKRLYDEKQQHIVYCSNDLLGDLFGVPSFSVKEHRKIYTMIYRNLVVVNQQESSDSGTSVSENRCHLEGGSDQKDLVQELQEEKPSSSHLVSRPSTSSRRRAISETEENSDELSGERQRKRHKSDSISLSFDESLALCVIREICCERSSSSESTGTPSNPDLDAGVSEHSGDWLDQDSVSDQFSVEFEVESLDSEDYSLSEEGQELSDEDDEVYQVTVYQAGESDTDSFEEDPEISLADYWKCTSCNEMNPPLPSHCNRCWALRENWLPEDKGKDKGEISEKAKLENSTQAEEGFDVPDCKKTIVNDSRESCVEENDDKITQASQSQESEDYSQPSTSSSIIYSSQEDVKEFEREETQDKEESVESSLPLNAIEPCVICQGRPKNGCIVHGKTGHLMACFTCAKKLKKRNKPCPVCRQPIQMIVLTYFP
Beta apoptosis – inhibitors of cytokine-induced beta cell apoptosis, primary screen, luminescence; actives 0.8% (n = 300,000); AID 435005, 2010; INS-1E cytokine-induced death, ATP luminescence, 48 h; percent of positive-control rescue, neutral wells zero; protection from apoptosis, % (no concentration beside the values);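 active means Every replicate reaches about 75%, or at least half do and their mean reaches it too, limit read from the data; inconclusive means At least half of replicates reach the limit but their mean does not; inactive means Under half of replicates reach the limit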;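 further: 0% = cytokine-treated negative control wells and 100% = positive control rescue; higher means more ATP so stronger rescue from cytokine killing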
SKKanGAS inh – S. pyogenes SKKanGAS growth inhibitors in kanamycin, primary screen, streptokinase expression inhibitor project, SKKanGAS strain, BacTiter-Glo luminescence; actives 1.3% (n = 300,000); 6 h; AID 1662, 2009; inhibition, % at 7.5 µM;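 active means mean replicate score, as percent of positive control median, at least 50; inconclusive means mean below 50 but one replicate at or above 50; inactive means mean and every replicate below 50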;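 further: strain carries kanamycin resistance gene driven by streptokinase promoter and grows in 40 µg/ml kanamycin; loss of luminescence reflects streptokinase promoter inhibition or plain growth inhibition; 0% = median of DMSO wells and 100% = positive control at its reference dose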
T cruzi inh – inhibitors of intracellular T. cruzi growth, primary screen, luminescence, NIH3T3 host cells | T. cruzi beta-gal in NIH3T3, 90 h | inhibition, % (concentration not given with the values) | actives 1.4% (n = 300,000);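 active means mean inhibition across valid replicates above about 55%, limit read from the data; inconclusive means mean below that limit but half or more replicates reach it; inactive means mean below it, under half of replicates reach it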;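 further: signal also drops with host cell toxicity which is not excluded here; 0% = plate median of DMSO wells and 100% = zero luminescence signal; higher percent means less beta-gal luminescence so fewer parasites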
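Test system: β-gal T. cruzi (Tulahuen C4) inside NIH/3T3 cells / Quantity: 5,000 cells/well / Measured by: luminescence from GalScreen with 0.05% NP40, read after 60 min / Medium: DMEM plus 2% FBS / Measure: parasite load inhibition, % / Reagent: Tulahuen C4 trypomastigotes, 5000/well / Schedule: co-culture of at least 90 h after 3 h attachment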
Numbers without * were called inactive; ? = inconclusive; . = not tested or not shown. Compounds with a hit are over-represented: about 9.4% of the library has one in this group of screens.

SMILES | L major viab | CSC inhib | Mdm2-MdmX inh | Beta apoptosis | SKKanGAS inh | T cruzi inh
COc1ccc(N(C)S(=O)(=O)c2cccc(C(=O)Nc3cc(OC)ccc3OC)c2)cc1 | 82* | 13 | 28 | . | -22 | 30
CCN(CC)S(=O)(=O)c1cc(NC(=O)C(C)Nc2ccccc2N2CCOCC2)ccc1C (stereo not given) | 71* | 3 | 9 | 4 | 7 | 39
CSc1ncc(CO)n1Cc1ccccc1 | -2 | -4 | 1 | -9 | 1 | -10
Cc1ccc(S(=O)(=O)N2CCC(C(=O)Nc3ccc(C(C)C)cc3)CC2)cc1 | . | 75* | 14 | 10 | . | .
CC(C)(C)n1nnnc1C(c1ccncc1)N1CCN(C2CCCCC2)CC1 (stereo not given) | 1 | -12 | 1 | -7 | 5 | -25
COc1ccc(Br)cc1-c1nc(CCl)cs1 | 4 | 13 | 15 | 0 | -1 | 0
Nc1nc(CN2CCN(Cc3ccc4c(c3)OCO4)CC2)nc(Nc2ccccc2)n1 | 72* | -12 | 4 | -4 | 15 | 5
O=C(NCc1ccccn1)c1ccc(CNS(=O)(=O)c2cccc(Cl)c2)cc1 | 9 | -3 | -23 | -7 | -4 | -4
COc1ccccc1CCNS(=O)(=O)c1cc2c3c(c1)CCN3C(=O)CC2 | . | -9 | -3 | . | -12 | -22
CCOC(=O)C(=Cc1ccc(-n2ccnc2)cc1)C(=O)OCC | 79* | 86* | 30 | -16 | 0 | -9
Cc1cc(N)n2ncc(-c3ccc(F)cc3)c2n1 | 9 | -12 | -40 | 0 | -20 | -21
Cc1ccccc1Oc1cc(-n2ncc(Cl)c(Cl)c2=O)ncn1 | 100* | 108* | . | 99* | . | .
CCOC(=O)C1=C(C)C2C3C(=O)N(c4ccccc4C)C(=O)C3C1(C)C1C(=O)N(c3ccccc3C)C(=O)C21 (stereo not given) | 56* | -6 | 29 | -4 | -10 | -17
CC(CCc1ccccc1)NCC(O)c1ccc(O)c(C(N)=O)c1 (stereo not given) | 84* | 1 | -23 | -3 | -1 | 10
CCOc1cc(NC(=O)c2cccs2)c(OCC)cc1NC(=O)CCC(=O)NCC1CCCO1 (stereo not given) | -3 | -28 | 13 | -3 | 5 | 28
CC1CCCCN1C(=O)CN1C(=O)CSc2ccc(S(=O)(=O)N3CCOCC3)cc21 (stereo not given) | . | -10 | -5 | -1 | -1 | 0
Cc1cccc(C)c1NC(=O)CSc1n[nH]c(=O)n1C1CC1 | . | -8 | 15 | -5 | . | .
COc1ccc(-c2cc(C(=O)Nc3c(Cl)cc(Cl)cc3Cl)c3ccccc3n2)cc1OC | 1 | 24 | 45 | 1 | 3 | 2
CCN(CC)c1ccc(C(=O)NNC(=O)CN2C(=O)NC3(CCCCC3)C2=O)cc1 | . | 17 | 2 | -1 | -10 | 2
Cc1ccc2nc(SCC(=O)O)nc(C)c2c1 | -9 | 7 | -11 | 0 | -3 | -1
COC(=O)c1ccc(-n2ccnc2)cc1 | -3 | -9 | 1 | -5 | -3 | -8
Cn1c(=O)c(=O)n(C)c2cc(S(=O)(=O)N3CCc4ccccc43)ccc21 | 52* | -12 | 0 | 6 | -22 | -1
O=C(c1cccc(Cl)c1)N1CCC(=O)N(C(COCc2cccc(Cl)c2)Cc2ccccc2)CC1 (stereo not given) | 2 | 12 | 12 | 6 | 31 | 34
COC(=O)c1ccccc1NC(=O)CNc1cc(Cl)ccc1N1CCOCC1 | 80* | 31 | 30 | 8 | 33 | 22
Cc1ccc(Oc2ccc(-c3nc(N)nc(N)n3)cc2)cc1 | 98* | -2 | -14 | -2 | . | .
SMILES | L major viab | CSC inhib | Mdm2-MdmX inh | Beta apoptosis | SKKanGAS inh | T cruzi inh
Clc1ccc(-n2nnnc2-c2cnc(-c3ccncc3)nc2-c2cccs2)cc1 | 50 | -1 | 40 | 2 | 8 | 4
CN(C)CCCCOc1ccc(Br)cc1Cl | 96* | 18 | 14 | -4 | -2 | 39
O=C(NCC1CCCO1)C(=O)NCC(c1ccco1)N1CCN(c2ccccc2F)CC1 (stereo not given) | 53* | -8 | 6 | -3 | -4 | -23
Cc1ccc(-c2csc3nc4c5ccccc5c(NCCCN5CCOCC5)nn4c(=O)c23)cc1 | 101* | 34 | 37 | -5 | 5 | 27
CC(=C1C(=O)c2ccccc2C1=O)N1CCN(C/C=C/c2ccccc2)CC1 | 83* | 5 | 6 | -3 | -7 | -2
O=C(Cc1ccc(-c2ccccc2)cc1)NCc1ccccc1 | -2 | . | 42 | . | -10 | 18
